Results on six compounds are retold here after ChEMBL document CHEMBL1152850, “Efficient inhibition of the Alzheimer's disease beta-secretase by membrane targeting” (Science, 2008).

Structures are written as SMILES. Active and inactive are the calls of the source. No cut-off for these calls is given here. Square brackets hold non-standard residues; d marks the D form. Peptide text beside a SMILES is read from it. * marks the point of attachment. Piperazinyl(4-RhodamineB) = CCN(CC)c1ccc2c(-c3ccccc3C(=O)N3CCN(*)CC3)c3ccc(=[N+](CC)CC)cc-3oc2c1; X4 = CC(C)CCC[C@@H](C)[C@H]1CC[C@H]2[C@@H]3CC[C@H]4C[C@@H](OCC(=O)*)CC[C@]4(C)[C@H]3CC[C@]12C; X1 = CC(C)CCC[C@@H](C)[C@H]1CC[C@H]2[C@@H]3CCC4C[C@@H](O*)CC[C@]4(C)[C@H]3CC[C@]12C; Sta = CC(C)C[C@H](N)[C@@H](O)CC(=O)O; PEG4 = NCCOCCOCCOCCOCCC(=O)O; PEG3 = NCCOCCOCCOCCC(=O)O; X3 = CCCCCCCCCCCCCCCCO*; X2 = CCCCCCCCCCCCCCO*; βAla = NCCC(=O)O

Assay [1] addresses Beta-secretase 1 (Homo sapiens) (UniProt P56817). As to the kind of experiment: Inhibition of BACE1 mediated APP cleavage in human HeLa cells expressing swAPP at 20 nM after 4 hrs. The class given is cell-based. Put shortly:
(§1)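 HeLa-swAPP cells incubated with compounds at 20 nM or 200 nM for 4 hours; harvested medium assayed for sAPPβ and expressed as percent inhibition of β cleavage, mean ± SD.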

The target is the same in assay [2]. The assay is described as follows: Inhibition of BACE1 mediated APP cleavage in human HeLa cells expressing swAPP at 200 nM after 4 hrs. It is filed as cell-based. In short, it runs like this: as §1
Assay [3] has the same target. As to the kind of experiment: Inhibition of BACE1 mediated APP cleavage in human HeLa cells expressing swAPP at 200 nM by electrochemiluminescence assay. It is filed as cell-based.
The target is the same in assay [4]. As to the kind of experiment: Inhibition of BACE1 mediated APP cleavage in human HeLa cells expressing swAPP assessed as as beta cleaved ectodomain of APP level. The class given is cell-based.
The target is the same in assay [5]. As to the kind of experiment: Inhibition of BACE1 ectodomain relative to control.
Assay [6] has as its system Mus musculus. As to the kind of experiment: Reduction in amyloid beta production in transgenic swAPP/PSDE9 mouse expressing APP KM670/671NL mutant and presenilin-1 […] at 10 mM dosed stereotaxically into hippocampus after 4 hrs. It is filed as functional, organism-based. In short, it runs like this: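 APPsw/PSΔE9 transgenic mice given a stereotaxic injection into the hippocampus, with DMSO as solvent control; hippocampal Aβ measured 4 hours later. Means ± SD, Student t test.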

Assay [7] addresses Beta-secretase 1 (Mus musculus) (UniProt P56818). The assay is described as follows: Inhibition of BACE1 mediated APP cleavage in mouse N2a cells expressing swAPP by electrochemiluminescence assay. It is filed as cell-based.
Assay [8] deals with Beta-secretase 1 (Homo sapiens) (UniProt P56817). The assay is described as follows: Inhibition of BACE1 mediated APP cleavage in human HeLa cells expressing swAPP at 2 uM after 4 hrs by immunoblot. The class given is cell-based.
In assay [9] the test system is Drosophila. As to the kind of experiment: Reduction on lethality of Drosophila w:actin-GAL4/Cyo;UASDPsn/Tm3 flies expressing presenilin mutant assessed as increase in survival by measuring eclosion numbers 4 mM dosed in diet. The class given is functional, organism-based.
For assay [10], the system named is Drosophila. The assay is described as follows: Reduction on lethality of Drosophila UAS-APP/UAS-APP; UAS-BACE523/UAS-BACE523 flies expressing BACE mutant assessed as increase in survival by measuring eclosion numbers 4 mM dosed in diet. It is filed as functional, organism-based.
Assay [11] addresses Beta-secretase 1 (Homo sapiens) (UniProt P56817). As to the kind of experiment: Inhibition of BACE1 mediated APP cleavage in human HeLa cells expressing swAPP assessed as amyloid beta production using rhodamine-labeled compound at 2 uM. The class given is cell-based. In short, it runs like this:
(§2)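 Rhodamine-labeled inhibitors at 2 μM on HeLa-swAPP cells; medium analyzed by ECL for sAPPβ and Aβ40, with viability (percent survival). Means ± SD, representative of three independent experiments.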

For assay [12], the system named is HeLa. As to the kind of experiment: Increase in alpha secretase mediated APP cleavage in human HeLa cells expressing swAPP at 2 uM after 4 hrs by immunoblot. The class given is cell-based. (In western blotting, separated proteins are transferred to a membrane and probed.)
For assay [13], the target named is Beta-secretase 1 (Homo sapiens) (UniProt P56817). The assay is described as follows: Inhibition of BACE1 mediated APP cleavage in human HeLa cells expressing swAPP assessed as amyloid beta production at 2 uM after 4 hrs by immunoblot. It is filed as cell-based.
For assay [14] the target is unchanged. As to the kind of experiment: Inhibition of BACE1 mediated APP cleavage in human HeLa cells expressing swAPP assessed as as beta cleaved ectodomain of APP level using rhodamine-labeled compound at 2 uM. It is filed as cell-based. Put shortly: as §2
The subject of assay [15] is HeLa. The assay is described as follows: Increase in alpha secretase mediated APP cleavage in human HeLa cells expressing swAPP assessed as alpha cleaved ectodomain of APP at 200 nM by electrochemiluminescence assay. It is filed as cell-based.
In assay [16] the target is Beta-secretase 1 (Homo sapiens) (UniProt P56817). As to the kind of experiment: Inhibition of BACE1 mediated APP cleavage in human HeLa cells expressing swAPP assessed as beta cleaved ectodomain of APP level using rhodamine-labeled compound at 0.1 mM. It is filed as cell-based. In short, it runs like this:
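HeLa-swAPP cells treated with a range of concentrations of the sterol-linked inhibitor; β-cleaved ectodomain detected by immunostaining and imaging, nuclei counterstained with DAPI.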

Beta-secretase 1 (Homo sapiens), sequence (P56817 whole entry, the tested form may be a part): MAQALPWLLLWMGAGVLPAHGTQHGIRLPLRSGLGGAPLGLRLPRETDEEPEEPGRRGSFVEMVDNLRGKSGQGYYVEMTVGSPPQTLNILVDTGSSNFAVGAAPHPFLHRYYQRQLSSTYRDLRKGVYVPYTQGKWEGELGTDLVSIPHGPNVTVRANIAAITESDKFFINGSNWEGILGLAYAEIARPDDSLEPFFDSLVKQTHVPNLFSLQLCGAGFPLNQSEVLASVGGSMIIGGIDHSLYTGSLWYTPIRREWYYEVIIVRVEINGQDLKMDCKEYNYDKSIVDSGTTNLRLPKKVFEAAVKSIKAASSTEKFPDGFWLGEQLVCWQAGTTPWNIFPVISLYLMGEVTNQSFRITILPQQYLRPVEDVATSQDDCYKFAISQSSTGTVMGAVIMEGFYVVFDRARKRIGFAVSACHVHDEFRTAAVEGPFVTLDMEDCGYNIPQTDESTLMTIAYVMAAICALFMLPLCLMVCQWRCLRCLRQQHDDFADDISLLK
Beta-secretase 1 (Mus musculus), sequence (P56818 whole entry): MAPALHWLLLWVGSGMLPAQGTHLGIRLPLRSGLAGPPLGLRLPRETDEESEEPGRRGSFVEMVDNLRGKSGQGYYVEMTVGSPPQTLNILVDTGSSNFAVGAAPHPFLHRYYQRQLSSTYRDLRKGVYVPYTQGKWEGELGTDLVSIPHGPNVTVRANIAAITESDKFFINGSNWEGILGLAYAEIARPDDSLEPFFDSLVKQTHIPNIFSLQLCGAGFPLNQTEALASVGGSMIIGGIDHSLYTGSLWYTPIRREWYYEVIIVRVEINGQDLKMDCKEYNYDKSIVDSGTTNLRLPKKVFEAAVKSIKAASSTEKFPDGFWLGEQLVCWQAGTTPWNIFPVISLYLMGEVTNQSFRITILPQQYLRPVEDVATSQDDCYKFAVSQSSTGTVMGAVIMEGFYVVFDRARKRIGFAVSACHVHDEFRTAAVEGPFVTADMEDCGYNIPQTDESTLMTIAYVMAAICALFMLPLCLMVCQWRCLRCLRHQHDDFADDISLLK

Turning to `CCCCCCCCCCCCCCOC(=O)C[C@H](NC(=O)CCOCCOCCOCCOCCNC(=O)CCOCCOCCOCCNC(=O)CCOCCOCCOCCOCCNC(=O)CCOCCOCCOCCNC(=O)CCOCCOCCOCCOCCNC(=O)[C@H](Cc1ccccc1)NC(=O)[C@H](CCC(=O)O)NC(=O)[C@H](C)NC(=O)[C@@H](NC(=O)C[C@H](O)[C@H](CC(C)C)NC(=O)[C@H](CC(N)=O)NC(=O)[C@@H](NC(=O)[C@@H](N)CCC(=O)O)C(C)C)C(C)C)C(N)=O` (H-EVN[Sta]VAEF[PEG4][PEG3][PEG4][PEG3][PEG4]D(X2)-NH2), the inhibition result in assay [1] and in assay [2] was “Active” in each case.

As to `CC(C)C[C@H](NC(=O)[C@H](CC(N)=O)NC(=O)[C@@H](NC(=O)[C@@H](N)CCC(=O)O)C(C)C)[C@@H](O)CC(=O)N[C@H](C(=O)N[C@@H](C)C(=O)N[C@@H](CCC(=O)O)C(=O)N[C@@H](Cc1ccccc1)C(=O)NCCOCCOCCOCCOCCC(=O)NCCOCCOCCOCCC(=O)NCCOCCOCCOCCOCCC(=O)NCCOCCOCCOCCC(=O)NCCOCCOCCOCCOCCC(N)=O)C(C)C` (H-EVN[Sta]VAEF[PEG4][PEG3][PEG4][PEG3][PEG4]-NH2), the inhibition entry in assay [3] is “inactive”.

Turning to `CC(C)C[C@H](NC(=O)[C@H](CC(N)=O)NC(=O)[C@@H](NC(=O)[C@@H](N)CCC(=O)O)C(C)C)[C@@H](O)CC(=O)N[C@H](C(=O)N[C@@H](C)C(=O)N[C@@H](CCC(=O)O)C(=O)N[C@@H](Cc1ccccc1)C(N)=O)C(C)C` (HELM PEPTIDE1{E.V.N.[CC(C)C[C@H](N[*:1])[C@@H](O)CC(=O)[*:2]].V.A.E.F.[am]}$$$$V2.0), the inhibition entry in [4], in assay [6] and in [7] was “inactive” throughout. Further, the inhibition entry in assay [5] is “Active”.

For the compound `CCN(CC)c1ccc2c(-c3ccccc3C(=O)N3CCN(C(=O)CC[C@H](NC(=O)CCNC(=O)[C@H](CCCN=C(N)N)NC(=O)[C@H](CCCN=C(N)N)NC(=O)CO[C@H]4CC[C@@]5(C)[C@@H](CC[C@@H]6[C@@H]5CC[C@]5(C)[C@@H]([C@H](C)CCCC(C)C)CC[C@@H]65)C4)C(=O)NCCC(=O)NCC(=O)N[C@@H](CCC(=O)O)C(=O)N[C@H](C(=O)N[C@@H](CC(N)=O)C(=O)N[C@@H](CC(C)C)[C@@H](O)CC(=O)N[C@H](C(=O)N[C@@H](C)C(=O)N[C@@H](CCC(=O)O)C(=O)N[C@@H](Cc4ccccc4)C(N)=O)C(C)C)C(C)C)CC3)c3ccc(=[N+](CC)CC)cc-3oc2c1` (X4-RR[βAla]E(Piperazinyl(4-RhodamineB))[βAla]GEVN[Sta]VAEF-NH2), the inhibition entry in [3] is “inactive”.

Consider `CC(C)CCC[C@@H](C)[C@H]1CC[C@H]2[C@@H]3CCC4C[C@@H](OC(=O)C[C@H](NC(=O)CCOCCOCCOCCOCCNC(=O)CCOCCOCCOCCNC(=O)CCOCCOCCOCCOCCNC(=O)CCOCCOCCOCCNC(=O)CCOCCOCCOCCOCCNC(=O)[C@H](Cc5ccccc5)NC(=O)[C@H](CCC(=O)O)NC(=O)[C@H](C)NC(=O)[C@@H](NC(=O)C[C@H](O)[C@H](CC(C)C)NC(=O)[C@H](CC(N)=O)NC(=O)[C@@H](NC(=O)[C@@H](N)CCC(=O)O)C(C)C)C(C)C)C(N)=O)CC[C@]4(C)[C@H]3CC[C@]12C` (stereo partly specified) (H-EVN[Sta]VAEF[PEG4][PEG3][PEG4][PEG3][PEG4]D(X1)-NH2), for which the inhibition result in [8], in assay [9], in assay [10], in assay [11], in assay [7] and in assay [12] was “Active” each time. For the same compound, the inhibition result in [13], in assay [14], in assay [15] and in assay [16] was “Active” throughout. Also, the outcome in assay [6] was Active.

Consider `CCCCCCCCCCCCCCCCOC(=O)C[C@H](NC(=O)CCOCCOCCOCCOCCNC(=O)CCOCCOCCOCCNC(=O)CCOCCOCCOCCOCCNC(=O)CCOCCOCCOCCNC(=O)CCOCCOCCOCCOCCNC(=O)[C@H](Cc1ccccc1)NC(=O)[C@H](CCC(=O)O)NC(=O)[C@H](C)NC(=O)[C@@H](NC(=O)C[C@H](O)[C@H](CC(C)C)NC(=O)[C@H](CC(N)=O)NC(=O)[C@@H](NC(=O)[C@@H](N)CCC(=O)O)C(C)C)C(C)C)C(N)=O` (H-EVN[Sta]VAEF[PEG4][PEG3][PEG4][PEG3][PEG4]D(X3)-NH2), for which the inhibition entry in assay [1] and in [2] was “Active” each time.
